Measured values taken from ChEMBL document CHEMBL1123010, “Nucleosides. 133. Synthesis of 5-alkenyl-1-(2-deoxy-2-fluoro-beta-D-arabinofuranosyl)cytosines and related pyrimidine nucleosides as potential antiviral agents” (J Med Chem, 1985).

Legend:
Human alphaherpesvirus 2 [1] = assay: Antiviral activity against herpes simplex type-2 expressed as ED50; format: functional; details: read-out: ED50 (the source's name)
Procedure, shortened: (§1)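 Plaque reduction in confluent mycoplasma-free Vero cells infected with HSV-1 strain F or HSV-2 strain G (about 100 plaques/well), rocked 1 h, inoculum removed, PBS (pH 7.2) wash. Five or more drug concentrations in maintenance medium with 0.1% pooled human globulin, in replicate.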

[2] = (§2) Ratio of ID50/ID90 in HSV-1; format: functional
[3] = (§3) Ratio of ID50/ID90 in HSV-2; format: functional
Human alphaherpesvirus 2 [4] = assay: Antiviral activity against herpes simplex type-2 expressed as ED90; format: functional; procedure, shortened: as §1
Vero = assay: Cytotoxic activity against vero cells was evaluated.; format: functional; details: Chlorocebus sabaeus, read-out: ID50 (the source's name)
Procedure, shortened: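 Drug toxicity measured in rapidly dividing Vero cells over 3 days; 50% inhibitory dose (ID50) derived by linear regression analysis.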

Human alphaherpesvirus 1 [5] = assay: Antiviral activity against herpes simplex type-1 expressed as ED50; format: functional; details: read-out: ED50 (the source's name); procedure, shortened: as §1
Human alphaherpesvirus 1 [6] = assay: Antiviral activity against herpes simplex type-1 expressed as ED90; format: functional; procedure, shortened: as §1
[7] = target: T1, Thymidine kinase (Human herpesvirus 2) (UniProt Q6L709); assay: Effect on thymidine kinase in the herpes simplex type-2 infected cells; format: functional; parameters: concentration or dose not given beside the values
T1 sequence (whole entry): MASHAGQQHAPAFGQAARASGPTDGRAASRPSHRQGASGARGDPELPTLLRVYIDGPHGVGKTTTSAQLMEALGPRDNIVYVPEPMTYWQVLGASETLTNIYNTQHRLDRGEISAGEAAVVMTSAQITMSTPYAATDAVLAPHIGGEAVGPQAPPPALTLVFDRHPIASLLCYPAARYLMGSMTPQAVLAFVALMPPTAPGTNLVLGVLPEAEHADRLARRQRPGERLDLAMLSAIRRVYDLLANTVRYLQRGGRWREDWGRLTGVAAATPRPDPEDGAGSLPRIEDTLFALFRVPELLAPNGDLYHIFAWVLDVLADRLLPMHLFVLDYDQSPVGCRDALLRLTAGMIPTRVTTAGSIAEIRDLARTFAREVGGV

[8] = tested on: Human alphaherpesvirus 1 (HSV-1); assay: Ratio of ID50/ID90 in HSV-1 in fected cells; format: ADME, organism-based; details: human alphaherpesvirus 1, HSV-1 infected cells; read-out: Therapeutic index
Procedure, shortened: (§4)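 Ratio of two measurements. ID50 came from 3-day growth of rapidly dividing Vero cells, by linear regression. ED90 came from plaque reduction in confluent Vero cells infected with HSV-1 strain F or HSV-2 strain G (about 100 plaques/well). After 1 h adsorption, compounds were added at ≥5 concentrations in medium with 0.1% human globulin. Plaques grew 48 h, then were formalin-fixed, crystal-violet-stained and counted; regression was against log concentration.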

[9] = tested on: Human alphaherpesvirus 2 (HSV-2); assay: Ratio of ID50/ID90 in HSV-2 infected cells; format: ADME, organism-based; details: human alphaherpesvirus 2, HSV-2 infected cells; read-out: Therapeutic index; procedure, shortened: as §4
[10] = tested on: Human alphaherpesvirus 1 (HSV-1); assay: Ratio of ID50/ID90 in HSV-1 infected cells; format: ADME, organism-based; details: human alphaherpesvirus 1, HSV-1 infected cells; read-out: Therapeutic index; procedure, shortened: as §4
L1210 = assay: In vitro inhibitory activity against L1212/0 cell line; format: functional; details: Mus musculus, read-out: ID50 (the source's name)
Procedure, shortened: (§5)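 Mouse leukemia cells (L1210/0, P815/0, P815/Ara-C) at 4×10^4 cells/mL in McCoy's 5A with 15% fetal calf serum, nucleoside added as 20-fold concentrate; 96 h at 37 °C in 5% CO2. Cells Coulter-counted, percent growth inhibition and 50% growth-inhibiting concentration calculated.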

P815 [11] = assay: In vitro inhibitory activity against P815/ara-C cell line; format: functional; details: Mus musculus, read-out: ID50 (the source's name); procedure, shortened: as §5
P815 [12] = assay: In vitro inhibitory activity against P815/0 cell line; format: functional; details: Mus musculus, read-out: ID50 (the source's name); procedure, shortened: as §5
[13] = tested on: Human alphaherpesvirus 1 (HSV-1); assay: as §2; format: ADME, organism-based; details: human alphaherpesvirus 1, in vivo; procedure, shortened: as §4
[14] = tested on: Human alphaherpesvirus 2 (HSV-2); assay: as §3; format: ADME, organism-based; details: human alphaherpesvirus 2, in vivo; procedure, shortened: as §4
Human alphaherpesvirus 1 [15] = assay: Effect of compound on thymidine kinase in the herpes simplex type-2 infected cells; format: functional, Human alphaherpesvirus 2

SMILES | EC50 (Human alphaherpesvirus 2 [1]) [µM] | Therapeutic index [2] | Therapeutic index [3] | ED90 (Human alphaherpesvirus 2 [4]) [µM] | IC50 (Vero) [µM] | EC50 (Human alphaherpesvirus 1 [5]) [µM] | ED90 (Human alphaherpesvirus 1 [6]) [µM] | Control [7] [%] | selectivity ratio [8] | selectivity ratio [9] | selectivity ratio [10] | IC50 (L1210) [µM] | IC50 (P815 [11]) [µM] | IC50 (P815 [12]) [µM] | selectivity ratio [13] | selectivity ratio [14] | Control (Human alphaherpesvirus 1 [15]) [%]
Nc1nc(=O)n([C@@H]2O[C@H](CO)[C@@H](O)[C@@H]2F)cc1/C=C/Br | 0.037 | 44 | 5 | 4.5 | 23 | 0.068 | 0.52 | 104 | – | – | – | – | – | – | – | – | –
Cc1cn([C@@H]2O[C@H](CO)[C@@H](O)[C@@H]2F)c(=O)nc1N | 0.026 | – | – | 0.1 | 1.5 | 0.006 | 0.048 | 110 | 31 | 15 | – | – | – | – | – | – | –
CCc1cn([C@@H]2O[C@H](CO)[C@@H](O)[C@@H]2F)c(=O)nc1N | 0.32 | – | – | 4.9 | 143 | 0.035 | 0.57 | 101 | – | 29 | 251 | – | – | – | – | – | –
C#Cc1cn([C@@H]2O[C@H](CO)[C@@H](O)[C@@H]2F)c(=O)nc1N | 0.64 | – | – | 6 | 30 | 2.1 | 7.5 | 86.3 | – | 5 | 4 | 10.1 | > 300 | 52.1 | – | – | –
Nc1nc(=O)n([C@@H]2O[C@H](CO)[C@@H](O)[C@@H]2F)cc1/C=C/C(=O)[O-].[Na+] | > 100 | – | – | >100 | > 200 | > 100 | >100 | 111 | – | – | – | – | – | – | – | – | –
Nc1nc(=O)n([C@@H]2O[C@H](CO)[C@@H](O)[C@@H]2F)cc1/C=C/I | 0.027 | – | – | 2.3 | > 200 | 0.088 | 0.74 | 101 | – | – | – | – | – | – | > 270 | > 87 | –
CCOC(=O)/C=C/c1cn([C@@H]2O[C@H](CO)[C@@H](O)[C@@H]2F)c(=O)nc1N | > 100 | – | – | >100 | 126 | > 100 | >100 | – | – | – | – | – | – | – | – | – | 107
O=c1[nH]c(=O)n([C@@H]2O[C@H](CO)[C@@H](O)[C@@H]2F)cc1/C=C/Cl | 0.52 | – | – | 5.5 | 159 | 0.059 | 0.7 | 106 | – | 29 | 227 | – | – | – | – | – | –
O=c1[nH]c(=O)n([C@@H]2O[C@H](CO)[C@@H](O)[C@@H]2F)cc1/C=C/I | 0.15 | – | – | 0.84 | 56 | 0.037 | 0.11 | 96.2 | – | 67 | 509 | – | – | – | – | – | –
Cc1cn([C@@H]2O[C@H](CO)[C@@H](O)[C@@H]2F)c(=O)[nH]c1=O [5-METHYL-2'-FLUOROARAURACIL] | 0.023 | – | – | 0.09 | 2.8 | 0.01 | 0.042 | 94.1 | – | – | – | 2.95 | 12.4 | 0.98 | – | – | –
C#Cc1cn([C@@H]2O[C@H](CO)[C@@H](O)[C@@H]2F)c(=O)[nH]c1=O | 3 | – | – | 7.9 | 62 | 1.9 | 46.6 | 90.8 | – | 8 | 1.3 | 23.5 | 84.7 | 20.4 | – | – | –
C=Cc1cn([C@@H]2O[C@H](CO)[C@@H](O)[C@@H]2F)c(=O)nc1N | 0.062 | – | – | 0.59 | 41 | 0.025 | 0.4 | 111 | – | 70 | 103 | 10.7 | > 300 | 23.8 | – | – | –
O=c1[nH]c(=O)n([C@H]2C[C@H](O)[C@@H](CO)O2)cc1/C=C/Br [BRIVUDINE] | 0.23 | – | – | 17 | 191 | 0.019 | 0.062 | 110 | – | 11 | 3080 | – | – | – | – | – | –
C=Cc1cn([C@@H]2O[C@H](CO)[C@@H](O)[C@@H]2F)c(=O)[nH]c1=O | 0.09 | – | – | 0.56 | 10.8 | 0.009 | 0.043 | 109 | – | 19 | 251 | 29 | 32.8 | 20.8 | – | – | –
C[Si](C)(C)C#Cc1cn([C@@H]2O[C@H](CO)[C@@H](O)[C@@H]2F)c(=O)[nH]c1=O | 5.1 | – | – | 32.1 | 17.1 | 5.7 | 39.5 | 95.8 | – | 0.5 | 0.4 | 17.8 | 107 | 9.8 | – | – | –
O=c1[nH]c(=O)n([C@@H]2O[C@H](CO)[C@@H](O)[C@@H]2F)cc1/C=C/Br | 0.13 | – | – | 0.73 | 101 | 0.067 | 0.47 | 86 | – | 138 | 216 | – | – | – | – | – | –
